Measurements from ChEMBL document CHEMBL1123555, “1,2-Bis(sulfonyl)hydrazines. 3. Effects of structural modification on antineoplastic activity” (1987).

Tests used:
Mus musculus [1] = organism: Mus musculus; assay: Antitumor activity against B16 melanoma cells in mice, activity is expressed as optimal effective dose; type: functional
Outline: (§1)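 Transplanted tumor in mice, given i.p. once daily for 6 consecutive days starting 24 h after implantation. Doses span 10-150 mg/kg per day as fine suspensions homogenized in a few drops of 20% aqueous Tween 80 and made up with isotonic saline. Groups of five; vehicle-injected tumor-bearing controls. %T/C = mean survival time treated/control × 100. Value is the daily dose giving maximum %T/C.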

L1210 = assay: Antitumor activity against L1210 leukemia cells in mice, activity is expressed as optimal effective dose.; type: functional, Mus musculus; outline: as §1
[2] = Antitumor activity against B16 melanoma cells in mice, activity is expressed as average survival time of treated/control animals x 100.; type: functional, Mus musculus
Outline: (§2)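 Compound given ip as a fine suspension (homogenized in drops of 20% aqueous Tween 80, made to volume with isotonic saline) at 10-150 mg/kg per day, once daily for 6 consecutive days starting 24 h after implantation. Vehicle-injected tumor-bearing controls were included. Read-out was survival time; body-weight change over therapy was the toxicity indicator.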

[3] = Antitumor activity against mouse B16 melanoma cells, calculated as average change in body weight from onset to termination of therapy; type: functional
Outline: (§3)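 Tumor-bearing mice in groups of five, dosed i.p. daily for 6 days from 24 h post-implantation with suspensions in Tween 80/isotonic saline at 10-150 mg/kg per day; vehicle controls run alongside. Mice weighed during the experiment. Average percent body-weight change from onset to termination of therapy was taken as the toxicity index, reported at the optimal-survival dose.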

Mus musculus [4] = organism: Mus musculus; assay: Antitumor activity against B16 melanoma cells in mice. Activity is expressed as optimal effective dose.; type: functional; outline: as §1
Mus musculus [5] = organism: Mus musculus; assay: Antitumor activity against L1210 leukemia cells in mice, activity is expressed as optimal effective dose; type: functional; outline: as §1
Mus musculus [6] = organism: Mus musculus; assay: Antitumor activity against L1210 leukemia cells in mice calculated as average change in body weight from onset to termination of therapy; type: functional; outline: as §3
Mus musculus [7] = organism: Mus musculus; assay: Antitumor activity against L1210 leukemia cells in mice (activity expressed as average survival time of treated/control animals x 100); type: functional; outline: as §2
Mus musculus [8] = organism: Mus musculus; assay: Antitumor activity against B16 melanoma cells in mice, activity is expressed as optimal effective dose.; type: functional; outline: as §1
Mus musculus [9] = organism: Mus musculus; assay: Antitumor activity against L1210 leukemia cells in mice, activity is expressed as average survival time of treated/control animals x 100; type: functional; outline: as §2

SMILES | Dose (Mus musculus [1]) [mg/kg] | Dose (L1210) [mg/kg] | T/C [2] [%] | Weight change [3] [%] | Dose (Mus musculus [4]) [mg/kg] | Dose (Mus musculus [5]) [mg/kg] | Weight change (Mus musculus [6]) [%] | T/C (Mus musculus [7]) [%] | Dose (Mus musculus [8]) [mg/kg] | T/C (Mus musculus [9]) [%]
Cc1ccc(S(=O)(=O)N(C)NS(=O)(=O)Cc2ccccc2)cc1 | 50 | 50 | 172 | -2.4 | – | – | – | – | – | –
Cc1ccc(S(=O)(=O)N(C)NS(=O)(=O)c2ccc(Br)cc2)cc1 | – | – | – | -5.1 | 150 | 50 | 5.6 | – | – | –
CN(NS(=O)(=O)c1ccc2ccccc2c1)S(=O)(=O)c1ccc2ccccc2c1 | 100 | – | – | 4.6 | – | 150 | -3.3 | – | – | –
CN(NS(=O)(=O)c1ccc(Br)cc1)S(=O)(=O)c1ccc(Br)cc1 | 50 | – | 160 | -3.8 | – | 150 | 1.7 | – | – | –
CN(NS(=O)(=O)c1ccc2ccccc2c1)S(=O)(=O)c1ccc(Br)cc1 | 200 | – | – | 3.7 | – | 100 | 18.3 | 123 | – | –
CN(NS(C)(=O)=O)S(C)(=O)=O | 50 | – | 278 | -7.9 | – | 25 | -15.3 | 340 | – | –
Cc1ccc(S(=O)(=O)NN(C)S(=O)(=O)c2ccc(Br)cc2)cc1 | – | – | – | – | – | 100 | – | – | – | –
COc1ccc(S(=O)(=O)N(CCCl)NS(=O)(=O)c2ccccc2)cc1 | – | – | 138 | -2.8 | 12.5 | 10 | 4.8 | 136 | – | –
CN(NS(=O)(=O)c1ccccc1)S(=O)(=O)c1ccc(Br)cc1 | – | – | 160 | 1.5 | – | – | – | – | 100 | –
CN(NS(=O)(=O)c1ccc(Br)cc1)S(C)(=O)=O | 100 | – | 235 | -11.4 | – | 40 | 6.3 | 191 | – | –
COc1ccc(S(=O)(=O)N(CCCl)NS(C)(=O)=O)cc1 | – | – | 184 | 3.8 | 10 | 10 | -10.9 | – | – | 214
COc1ccc(S(=O)(=O)NN(C)S(C)(=O)=O)cc1 | 60 | 60 | 233 | -11.9 | – | – | -13.7 | 221 | – | –
COc1ccc(S(=O)(=O)NN(C)S(=O)(=O)c2ccc(Br)cc2)cc1 | 100 | – | – | 1.3 | – | 100 | 7.8 | – | – | –
COc1ccc(S(=O)(=O)N(C)NS(=O)(=O)c2ccccc2[N+](=O)[O-])cc1 | 150 | – | 158 | 1.5 | – | – | – | – | – | –
COc1ccc(S(=O)(=O)N(C)NS(=O)(=O)c2ccc(Br)cc2)cc1 | – | – | – | -0.1 | 100 | 100 | 3.4 | – | – | –
